In ChEMBL document CHEMBL1121472, “Derivatives of 5-hydroxy-6-methyl-2-aminotetralin” (1980):
Calls of active or inactive are those of the source. The calls are words filed in the database; no cut-off is given here.

Columns and labels:
Canis familiaris [1] = assay: Compound was evaluated for emesis action in dogs administered subcutaneously; NA denotes inactive; assay type: functional, organism-based; conditions: Canis lupus familiaris
Method in brief: (§1)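 Five adult mongrel dogs, housed singly with food ad libitum, were given drug solutions sc, and vomiting frequency was counted over 1 h. Three doses of apomorphine hydrochloride (0.08, 0.16, 0.32 μmol/kg) as reference and three of the test compound were compared by a 3 × 3 parallel line bioassay to give relative potency with 95% confidence limits.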

Felis catus [2] = assay: Inhibition of chronotropic response to cardioaccelerator nerve stimulation in the cat; NA denotes inactive uM/kg; assay type: functional, organism-based
Method in brief: (§2)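 Cats were bilaterally vagotomized and pretreated iv with atropine sulfate (0.2 mg/kg). Right postganglionic cardioaccelerator nerves were placed on bipolar electrodes and stimulated at 2 Hz, 5-ms pulses, for 30 s at 20–25 V. Heart rate was recorded by cardiotachometer, femoral arterial pressure was monitored, and drugs were given iv via a femoral vein catheter. ED50 is in μmol/kg with 95% CL. Blockade was tested with haloperidol 0.1 mg/kg.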

Felis catus [3] = assay: Inhibition of chronotropic response to cardioaccelerator nerve stimulation in the cat at 10 uM/kg; NA denotes inactive; assay type: functional, organism-based; method in brief: as §2
Rattus norvegicus [4] = assay: Compound was evaluated for rotational behavior in rats and (contralateral turning) circling response were recorded at a dose of 11.7 umol/Kg; assay type: functional
Method in brief: (§3)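 Male Sprague Dawley rats received a unilateral stereotaxic injection of 6-hydroxydopamine hydrobromide (6 μg in 3 μL) into the substantia nigra region (anterior 24, lateral 1.8, vertical 7.0). Drug was then given sc, and contralateral turns were counted over the next 1 h and reported as turns/h at the stated dose.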

Felis catus [5] = species on record: Felis catus; assay: Inhibition of chronotropic response to cardioaccelerator nerve stimulation in the cat; assay type: functional; method in brief: as §2
Rattus norvegicus [6] = assay: Compound was evaluated for rotational behavior in rats and (contralateral turning) circling response were recorded at a dose of 5.85 umol/Kg; assay type: functional; method in brief: as §3
Rattus norvegicus [7] = assay: Compound was evaluated for rotational behavior in rats and (contralateral turning) circling response were recorded at a dose of 14.0 umol/kg; IA = inactive; assay type: functional, organism-based; method in brief: as §3
Rattus norvegicus [8] = assay: Compound was evaluated for rotational behavior in rats and (contralateral turning) circling response were recorded at a dose of 400 umol/Kg; IA=Inactive; assay type: functional, organism-based
Felis catus [9] = assay: Inhibition of chronotropic response to cardioaccelerator nerve stimulation in the cat; NI denotes no inhibition up to 1.55 uM/kg; assay type: functional, organism-based; method in brief: as §2
Rattus norvegicus [10] = assay: Compound was evaluated for rotational uM/kg; assay type: functional, organism-based; method in brief: as §3
Felis catus [11] = species on record: Felis catus; assay: Inhibition of chronotropic response to cardioaccelerator nerve stimulation in the cat; NA denotes inactive; assay type: functional, organism-based; method in brief: as §2
Canis familiaris [12] = assay: Compound was evaluated for emesis action in dogs, administered subcutaneously; NA denotes inactive; assay type: functional, organism-based; conditions: Canis lupus familiaris; method in brief: as §1
Canis familiaris [13] = assay: Compound was evaluated for emesis action in dogs, administered subcutaneously; Range is (0.02-0.08); assay type: functional, Canis lupus familiaris
Rattus norvegicus [14] = assay: Compound was evaluated for rotational behavior in rats and (contralateral turning) circling response were recorded at a dose of 0.41 umol/Kg; assay type: functional; method in brief: as §3

**Q.** What does the source list for `CNC1CCc2c(ccc(C)c2O)C1` (configuration not stated)?
**A.** Potency ratio (Canis familiaris [1]): inactive; ED50 (Felis catus [2]): inactive

**Q.** Which ED50 (Felis catus [3]) does the source give for `CCCNC1CCc2c(ccc(C)c2O)C1` (configuration not stated) here?
**A.** inactive

**Q.** `Br.CCCN(CCC)C1CCc2c(ccc(C)c2O)C1` (configuration not stated) was tested. Which Rotational behavior (Rattus norvegicus [4]) did it give?
**A.** 346.86 turns hr-1

**Q.** What about the ED50 (Felis catus [5]) of the same molecule?
**A.** 0.025 µmol/kg

**Q.** And the Rotational behavior (Rattus norvegicus [6])?
**A.** 131.43 turns hr-1

**Q.** `Cc1ccc2c(c1O)CCC(N(C)C)C2` (configuration not stated) was tested. Which Rotational behavior (Rattus norvegicus [7]) did it give?
**A.** inactive

**Q.** With `Br.CCN(CC)C1CCc2c(ccc(C)c2O)C1` (configuration not stated) as the molecule, how does the Rotational behavior (Rattus norvegicus [8]) read?
**A.** inactive

**Q.** What about the ED50 (Felis catus [5]) of the same molecule?
**A.** 0.48 µmol/kg

**Q.** Which results are given for `Cc1ccc2c(c1O)CCC(N)C2` (configuration not stated)?
**A.** ED50 (Felis catus [9]): No inhibition; Activity (Rattus norvegicus [10]): NI

**Q.** With `Cc1ccc2c(c1O)CCC(NC(C)C)C2` (configuration not stated) as the molecule, how does the ED50 (Felis catus [11]) read?
**A.** inactive

**Q.** And the Potency ratio (Canis familiaris [12])?
**A.** inactive

**Q.** What does the source list for `CN1CCc2cccc3c2[C@H]1Cc1ccc(O)c(O)c1-3` [APOMORPHINE]?
**A.** Potency ratio (Canis familiaris [13]): 0.046; ED50 (Felis catus [5]): 0.022 µmol/kg; Rotational behavior (Rattus norvegicus [14]): 175.21 turns hr-1

**Q.** For `CCNC1CCc2c(ccc(C)c2O)C1` (configuration not stated), which ED50 (Felis catus [2]) is on record?
**A.** inactive
